{"source": "ChEMBL document CHEMBL4373703", "about": "(J Med Chem, 2019)", "key": {"[1]": {"molecular_target": "Voltage-gated inwardly rectifying potassium channel KCNH2 (Homo sapiens, UniProt Q12809)", "sequence (Q12809 whole entry)": "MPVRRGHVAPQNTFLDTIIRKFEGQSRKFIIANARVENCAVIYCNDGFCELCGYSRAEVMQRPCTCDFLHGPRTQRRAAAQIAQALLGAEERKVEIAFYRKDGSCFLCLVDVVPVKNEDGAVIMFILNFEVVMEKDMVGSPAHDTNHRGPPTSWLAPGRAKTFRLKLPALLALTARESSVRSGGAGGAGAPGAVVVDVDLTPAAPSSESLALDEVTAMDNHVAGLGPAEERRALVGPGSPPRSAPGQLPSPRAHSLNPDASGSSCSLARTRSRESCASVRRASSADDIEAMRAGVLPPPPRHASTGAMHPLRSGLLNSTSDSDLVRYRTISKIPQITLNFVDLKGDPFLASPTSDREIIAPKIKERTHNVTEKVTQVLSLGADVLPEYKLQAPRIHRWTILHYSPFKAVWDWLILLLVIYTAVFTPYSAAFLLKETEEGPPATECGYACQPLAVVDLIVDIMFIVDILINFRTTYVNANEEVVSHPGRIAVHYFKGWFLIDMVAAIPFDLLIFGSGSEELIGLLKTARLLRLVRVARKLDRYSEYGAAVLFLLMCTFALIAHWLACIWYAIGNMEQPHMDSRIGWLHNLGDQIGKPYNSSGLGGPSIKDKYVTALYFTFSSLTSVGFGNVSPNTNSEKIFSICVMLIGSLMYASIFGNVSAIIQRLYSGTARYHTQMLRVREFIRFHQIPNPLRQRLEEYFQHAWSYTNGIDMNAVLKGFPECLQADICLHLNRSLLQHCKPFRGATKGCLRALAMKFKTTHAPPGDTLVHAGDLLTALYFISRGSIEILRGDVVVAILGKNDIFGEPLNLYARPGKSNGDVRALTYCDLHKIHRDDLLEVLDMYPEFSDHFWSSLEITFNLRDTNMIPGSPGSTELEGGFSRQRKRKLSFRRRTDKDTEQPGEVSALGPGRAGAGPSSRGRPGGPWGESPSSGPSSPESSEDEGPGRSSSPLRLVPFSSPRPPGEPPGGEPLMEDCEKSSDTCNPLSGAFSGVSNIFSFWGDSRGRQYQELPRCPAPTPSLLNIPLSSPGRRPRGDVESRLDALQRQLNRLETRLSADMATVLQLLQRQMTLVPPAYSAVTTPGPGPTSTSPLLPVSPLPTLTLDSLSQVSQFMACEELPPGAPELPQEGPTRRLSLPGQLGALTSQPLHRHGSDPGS", "test": "Inhibition of human ERG expressed in HEK293 cells at -80 mV holding potential by […]", "format": "cell-based"}, "Mus musculus [2]": {"test_system": "Mus musculus", "test": "Inhibition of B cell activation in C57BL/6 mouse at 1 mg/kg, po after 0.25 hr relative to control", "format": "functional"}, "[3]": {"test": "Cmax in C57BL/6 mouse at 1 mg/kg, po", "format": "ADME, organism-based", "set-up": "dose 1 mg/kg, route oral", "conditions": "in vivo"}, "[4]": {"test": "Half-life in Wistar rat plasma at 2 mg/kg, iv or 10 mg/kg, po administered as suspension", "format": "ADME, organism-based"}, "Rattus norvegicus [5]": {"test_system": "Rattus norvegicus", "test": "Antiarthritic activity in Lewis rat model of collagen-induced arthritis assessed as reduction in ankle histopathological scores at 10 mg/kg, po administered via gavage once daily starting from day 6 to day 16 relative to control", "set-up": "scale not given: the % may be the effect or the level left"}, "Mus musculus [6]": {"test_system": "Mus musculus", "test": "Inhibition of B cell activation in C57BL/6 mouse at 1 mg/kg, po after 24 hr relative to control", "format": "functional", "how_it_was_run": "(§1)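 Normal C57BL/6 mice received a single oral dose of 1 mg/kg and were tested in an in vivo B cell stimulation assay. Inhibition of B cell activation was read at 1 h and 24 h after dosing.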"}, "[7]": {"test": "Oral bioavailability in Wistar rat at 10 mg/kg", "format": "ADME, organism-based", "conditions": "in vivo"}, "[8]": {"test": "Tmax in Mongrel dog at 3 mg/kg, po administered as suspension", "format": "ADME, organism-based, Canis lupus familiaris", "conditions": "in vivo"}, "Rattus norvegicus [9]": {"test_system": "Rattus norvegicus", "test": "Antiarthritic activity in Lewis rat model of collagen-induced arthritis assessed as reduction in ankle histopathological scores at 1 mg/kg, po administered via gavage once daily starting from day 6 to day 16 relative to control", "set-up": "scale not given: the % may be the effect or the level left"}, "[10]": {"test": "Half-life in Mongrel dog plasma at 1 mg/kg, iv or 3 mg/kg, po administered as suspension", "format": "ADME, organism-based, Canis lupus familiaris"}, "[11]": {"test": "Oral bioavailability in NMRI mouse at 3 mg/kg", "format": "ADME, organism-based", "conditions": "in vivo"}, "Rattus norvegicus [12]": {"test_system": "Rattus norvegicus", "test": "Antiarthritic activity in Lewis rat model of collagen-induced arthritis assessed as reduction in ankle histopathological scores at 3 mg/kg, po administered via gavage once daily starting from day 6 to day 16 relative to control", "set-up": "scale not given: the % may be the effect or the level left"}, "[13]": {"test": "Intrinsic clearance in human liver microsomes at 1 uM in presence of NADPH measured up to 30 mins by LC-MS/MS analysis", "format": "ADME, Microsome", "conditions": "read-out: CLH"}, "[14]": {"molecular_target": "T1, Tyrosine-protein kinase Tec (Homo sapiens, UniProt P42680)", "T1 sequence (P42680 whole entry)": "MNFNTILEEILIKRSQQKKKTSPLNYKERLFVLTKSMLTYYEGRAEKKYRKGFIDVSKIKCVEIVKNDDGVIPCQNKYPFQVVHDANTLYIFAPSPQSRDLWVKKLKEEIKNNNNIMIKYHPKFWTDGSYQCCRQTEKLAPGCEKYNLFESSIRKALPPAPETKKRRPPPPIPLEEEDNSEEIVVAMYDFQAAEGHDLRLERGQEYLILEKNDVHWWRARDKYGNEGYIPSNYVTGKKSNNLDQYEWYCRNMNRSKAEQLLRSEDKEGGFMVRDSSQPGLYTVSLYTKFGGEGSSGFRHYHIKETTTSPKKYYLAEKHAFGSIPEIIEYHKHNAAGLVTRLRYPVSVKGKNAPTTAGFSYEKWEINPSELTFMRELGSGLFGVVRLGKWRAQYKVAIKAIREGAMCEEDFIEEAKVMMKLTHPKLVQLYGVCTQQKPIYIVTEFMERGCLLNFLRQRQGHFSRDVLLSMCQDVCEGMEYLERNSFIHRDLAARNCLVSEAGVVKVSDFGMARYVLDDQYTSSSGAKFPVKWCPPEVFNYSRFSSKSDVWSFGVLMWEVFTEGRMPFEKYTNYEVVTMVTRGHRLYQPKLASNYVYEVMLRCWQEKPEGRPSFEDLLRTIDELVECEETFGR", "test": "Inhibition of N-terminal His6-tagged human TEC (174 to end aminoacids) expressed in baculovirus infected Sf21 cells at 1 uM", "conditions": "sf21, 1 µM"}, "Mus musculus [15]": {"test_system": "Mus musculus", "test": "Inhibition of B cell activation in C57BL/6 mouse at 1 mg/kg, po after 1 hr relative to control", "format": "functional", "how_it_was_run": "as §1"}, "[16]": {"test": "Half-life in NMRI mouse plasma at 1 mg/kg, iv or 3 mg/kg, po administered as suspension", "format": "ADME, organism-based"}, "[17]": {"test": "Stability of the compound in plasma (unknown origin) assessed as compound remaining at 4 hrs", "format": "ADME, cell-free", "conditions": "read-out: Stability"}, "Mus musculus [18]": {"test_system": "Mus musculus", "test": "Antiarthritic activity in […] model of collagen-induced arthritis assessed as reduction in ankle swelling at 3 mg/kg, po administered via gavage once daily starting from day 6 to day 16 and measured from day 11 to day 17 by caliper method", "format": "functional, organism-based", "how_it_was_run": "(§2)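 Female Lewis rats with semi-established type II collagen arthritis were dosed by oral gavage once daily on days 6–16 with vehicle (20% hydroxypropyl-beta-cyclodextrin in H2O), test agent (0.3–30 mg/kg) or methotrexate 0.1 mg/kg. Ankle thickness was measured daily by caliper, and animals were terminated on day 17. n = 10 per treatment group, 4 normal controls; ANOVA vs vehicle, P ≤ 0.05.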"}, "[19]": {"test": "Kinetic solubility of the compound", "format": "physicochemical", "conditions": "read-out: Kinetic_solubility"}, "Mus musculus [20]": {"test_system": "Mus musculus", "test": "Antiarthritic activity in […] model of collagen-induced arthritis assessed as reduction in ankle swelling at 30 mg/kg, po administered via gavage once daily starting from day 6 to day 16 and measured from day 10 to day 17 by caliper method", "format": "functional, organism-based", "how_it_was_run": "as §2"}, "Mus musculus [21]": {"test_system": "Mus musculus", "test": "Antiarthritic activity in […] model of collagen-induced arthritis assessed as reduction in ankle swelling at 10 mg/kg, po administered via gavage once daily starting from day 6 to day 16 and measured from day 11 to day 17 by caliper method", "format": "functional, organism-based", "how_it_was_run": "as §2"}, "[22]": {"test": "Tmax in NMRI mouse at 3 mg/kg, po administered as suspension", "format": "ADME, organism-based", "conditions": "in vivo"}, "[23]": {"test": "Tmax in Wistar rat at 10 mg/kg, po administered as suspension", "format": "ADME, organism-based", "conditions": "in vivo"}, "[24]": {"test": "Apparent permeability across apical to basolateral side in human Caco2 cells at 1 uM incubated for 2 hrs by LC-MS/MS analysis", "format": "ADME, cell-based", "conditions": "Caco-2"}, "Rattus norvegicus [25]": {"test_system": "Rattus norvegicus", "test": "Antiarthritic activity in Lewis rat model of collagen-induced arthritis assessed as reduction in ankle histopathological scores at 0.3 mg/kg, po administered via gavage once daily starting from day 6 to day 16 relative to control", "set-up": "scale not given: the % may be the effect or the level left"}, "Rattus norvegicus [26]": {"test_system": "Rattus norvegicus", "test": "Antiarthritic activity in Lewis rat model of collagen-induced arthritis assessed as reduction in ankle histopathological scores at 30 mg/kg, po administered via gavage once daily starting from day 6 to day 16 relative to control", "set-up": "scale not given: the % may be the effect or the level left"}}, "note": "Activity calls are given as the source filed them. The rule behind the calls is not given here."}
{"smiles": "C=CC(=O)N1CCC(CNc2ncnc(N)c2-c2ccc(Oc3ccccc3)cc2)CC1", "note": "[EVOBRUTINIB]", "values": [{"measurement": "Ki", "setting": "[1]", "value": 3.1, "unit": "µM"}, {"measurement": "inhibition (INH)", "setting": "Mus musculus [2]", "value": 17, "unit": "%"}, {"measurement": "Cmax", "setting": "[3]", "value": 52, "unit": "nM"}, {"measurement": "half-life", "setting": "[4]", "value": 1, "unit": "h"}, {"measurement": "Activity", "setting": "Rattus norvegicus [5]", "value": 63, "unit": "%"}, {"measurement": "inhibition (INH)", "setting": "Mus musculus [6]", "value": 25, "unit": "%"}, {"measurement": "bioavailability", "setting": "[7]", "value": "< 5", "unit": "%"}, {"measurement": "Tmax", "setting": "[8]", "value": "0.25 to 1", "unit": "h"}, {"measurement": "Activity", "setting": "Rattus norvegicus [9]", "value": 3, "unit": "%"}, {"measurement": "half-life", "setting": "[10]", "value": 1, "unit": "h"}, {"measurement": "bioavailability", "setting": "[11]", "value": "≤ 25", "unit": "%"}, {"measurement": "Activity", "setting": "Rattus norvegicus [12]", "value": 42, "unit": "%"}, {"measurement": "microsomal CLint at 1 µM", "setting": "[13]", "value": 110, "unit": "µL/min/mg"}, {"measurement": "inhibition (INH)", "setting": "[14]", "value": "Active"}, {"measurement": "inhibition (INH)", "setting": "Mus musculus [15]", "value": 71, "unit": "%"}, {"measurement": "half-life", "setting": "[16]", "value": 1, "unit": "h"}, {"measurement": "remaining at 4 h", "setting": "[17]", "value": 81, "unit": "%"}, {"measurement": "Activity", "setting": "Mus musculus [18]", "value": "Active"}, {"measurement": "solubility kinetic", "setting": "[19]", "value": 60, "unit": "µM"}, {"measurement": "Activity", "setting": "Mus musculus [20]", "value": "Active"}, {"measurement": "Activity", "setting": "Mus musculus [21]", "value": "Active"}, {"measurement": "Tmax", "setting": "[22]", "value": "0.25 to 1", "unit": "h"}, {"measurement": "Tmax", "setting": "[23]", "value": "0.25 to 1", "unit": "h"}, {"measurement": "Papp A→B at 2 h, 1 µM", "setting": "[24]", "value": 22, "unit": "×10⁻⁶ cm/s"}, {"measurement": "Activity", "setting": "Rattus norvegicus [25]", "value": 1, "unit": "%"}, {"measurement": "Activity", "setting": "Rattus norvegicus [26]", "value": 94, "unit": "%"}]}
